Compound activity: PubChem BioAssay, The Scripps Research Institute Molecular Screening Center
NPY Y1 blocker: NPY-Y1 receptor antagonists, primary screen, cell-based; inhibition, % at 3.6 µM; AID 1040, 2008; 1% of 200,000 active; Neuropeptide Y receptor type 1 (Homo sapiens), P25929; HEK293-CNG Y1 cells, membrane potential fluorescence; NPY at EC95, then isoproterenol;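 active means inhibition above the campaign mean inhibition of all tested compounds plus 3 SD, cut at about 20% in these data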;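 further: 0% = DMSO wells given NPY plus isoproterenol and 100% = isoproterenol alone without NPY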
Target sequence (P25929 whole entry, looked up): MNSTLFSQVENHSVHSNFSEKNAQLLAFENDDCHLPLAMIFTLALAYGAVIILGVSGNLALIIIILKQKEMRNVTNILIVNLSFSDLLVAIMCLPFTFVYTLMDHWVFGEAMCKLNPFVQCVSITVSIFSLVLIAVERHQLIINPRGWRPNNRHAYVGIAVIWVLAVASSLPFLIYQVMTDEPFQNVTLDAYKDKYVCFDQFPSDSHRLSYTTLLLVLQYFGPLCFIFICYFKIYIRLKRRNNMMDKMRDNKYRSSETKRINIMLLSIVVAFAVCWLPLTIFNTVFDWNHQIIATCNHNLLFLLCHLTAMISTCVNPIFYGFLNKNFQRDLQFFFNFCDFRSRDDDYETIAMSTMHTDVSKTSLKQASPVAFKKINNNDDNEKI
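Test system – HEK293 Y1/CNG channel cell line · Also added – NPY agonist 25 nM, then isoproterenol 1 µM plus Ro 20-1724 25 µM · Compound dosing – one concentration, 3.6 µM, in 0.4% DMSO · Schedule – compound incubation 1 h at room temperature, readout 45 min post-stimulation · Technique – fluorescence, membrane potential probe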
NPY-Y1 PAM-ag: NPY-Y1 receptor potentiators or agonists, primary screen, cell-based; AID 1304, 2008; 0.37% of 220,000 active; Neuropeptide Y receptor type 1 (Homo sapiens), P25929; NPY-Y1 expressing cells, potentiator/agonist activation; activation, % at 3.6 µM; in the data active means activation above about 33%, passing the limit was not always enough;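 further: cells stimulated with NPY at EC10 then isoproterenol at EC100; 0% = low agonist plus stimulus and 100% = saturating agonist plus stimulus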
NPY-Y2 PAM-ag: NPY-Y2 potentiators or agonists, primary screen, cell-based | Neuropeptide Y receptor type 2 (Homo sapiens), P49146 | cells expressing NPY-Y2, potentiator/agonist read-out | activation, % at 3.6 µM | 0.45% of 220,000 active | AID 1359, 2008; in the data active means activation above about 27%;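 further: cells stimulated with NPY near EC25 plus isoproterenol at EC100; 0% = vehicle plus submaximal agonist and 100% = vehicle plus saturating agonist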
S1P4 antag: S1P4 receptor antagonists, primary screen, cell-based; Sphingosine 1-phosphate receptor 4 (Homo sapiens), O95977; S1P4-expressing cells, antagonist mode, reporter read-out; inhibition, % at 4.98 µM; 0.26% of 220,000 active; in the data active means inhibition above about 29%;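 further: 0% = wells stimulated with agonist and 100% = vehicle wells without agonist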
NPY-Y2 antag: NPY-Y2 receptor antagonists, primary screen, cell-based; AID 793, 2007; Neuropeptide Y receptor type 2 (Homo sapiens), P49146; NPY-Y2 expressing cells, antagonist mode; inhibition, % at 2.7 µM; 0.99% of 140,000 active; in the data active means inhibition above about 17%;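 further: 0% = vehicle with agonist challenge and 100% = reference antagonist with challenge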
S1P4 ag: S1P4 receptor agonists, primary screen, cell-based | Sphingosine 1-phosphate receptor 4 (Homo sapiens), O95977 | S1P4-expressing cell line, agonist reporter assay | activation, % at 4.98 µM | 0.35% of 220,000 active; in the data active means activation above about 11%;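 further: 0% = DMSO vehicle and 100% = reference agonist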
S1P4 antag conf: S1P4 receptor antagonists, human, confirmation, cell-based; inhibition, % at 4.98 µM; AID 1524, 2009; shares compounds with S1P4 antag; 71% of 520 active; S1P4-expressing cell line, antagonist mode, reporter read-out; in the data active means inhibition above about 30%
S1P1 antagonist: S1P1 receptor antagonists, human, counter-screen for S1P4 antagonist project, cell-based; inhibition, % at 4.98 µM; 37% of 520 active; cell-based S1P1 antagonist counterscreen, inhibition; shares compounds with S1P4 antag; AID 1564, 2009; in the data active means inhibition above about 40%;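 further: receptor stimulated with S1P near its EC80; 0% = agonist stimulated wells and 100% = vehicle only wells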
* hit, by the source's call; x = no result shown. In the library only some 2.4% were active in any assay of this set; here they are far more common.

SMILES	NPY Y1 blocker	NPY-Y1 PAM-ag	NPY-Y2 PAM-ag	S1P4 antag	NPY-Y2 antag	S1P4 ag	S1P4 antag conf	S1P1 antagonist
Cc1ccc(O)c(C(=O)c2cnc3c(c2)COc2ccccc2-3)c1	1	-34	-27	-9	5	3	x	x
CC1=CC(=O)C=C(C)C1=NOS(=O)(=O)c1ccccc1	-1	-2	-2	33*	1	1	98*	19
CNC(=O)c1nnsc1S(=O)(=O)c1ccc(Cl)cc1	7	10	-18	61*	x	-3	103*	76*
COc1ccccc1/C=C/C=N/NC(=O)CCn1cnc2ccccc21	x	-7	-11	-4	x	1	x	x
O=[N+]([O-])c1cc(S(=O)(=O)C(F)(F)F)ccc1Sc1nc2ccccc2[nH]1	12	-4	-10	33*	1	-1	110*	1
Cc1cc(/C=N/n2cnnc2)c(C)n1-c1ccc(Cl)cc1	7	-19	4	-19	3	2	x	x
CCCCNC(=O)CCn1c(=O)c2ccccc2n(CC(=O)Nc2ccccc2OCC)c1=O	-3	10	1	6	1	1	x	x
CCCN(CCC)CC(O)Cn1cc(/C=C/C(=O)c2cccs2)c2ccccc21 (configuration not stated)	2	-9	3	34*	8	2	59*	74*
Cc1cccc(CS(=O)(=O)c2nnc([C@H](Cc3ccccc3)NC(=O)OC(C)(C)C)o2)c1	-3	-10	-10	88*	0	-2	93*	24
Cc1ccc(-c2nc(NC(=O)c3nn(C)cc3[N+](=O)[O-])sc2C)cc1C	8	-2	3	87*	-3	1	115*	-29
O=C1c2ccccc2-c2c1cccc2C(=O)N1CCCCCC1	10	9	7	-11	8	-1	x	x
O=S(=O)(NCc1ccccc1)NCc1ccccc1F	0	7	-7	-2	x	0	x	x
CCO[C@@H]1OC(C(=O)O)=C[C@H](c2coc3ccccc3c2=O)[C@H]1CCCO	3	-6	-30	-18	x	0	x	x
O=c1c2cccnc2[nH]c(=S)n1CCCN1CCN(c2ccccc2F)CC1	3	-16	4	10	4	-2	x	x
Nc1cccc2c1C(=O)N(C(=O)c1ccc(Cl)c(S(=O)(=O)N3CCCCCC3)c1)C2=O	0	1	2	32*	6	3	33*	0
COc1ccc(C(=O)c2coc3ccc(O)c(CN4CCOCC4)c23)cc1	3	-21	-7	-12	12	-1	x	x
COc1ccccc1C(=O)OCc1nc(N)nc(Nc2ccccc2C)n1	-7	-5	15	107*	4	1	-11	1
Cn1c(Nn2cnnc2)nc2ccccc21	2	-5	-9	-11	-1	1	x	x
O=C1/C(=C/Nc2ccc3c(c2)OCO3)CCc2ccccc21	11	-1	14	31*	1	0	21	74*
Cc1onc(-c2ccccc2)c1C(=O)Nc1nnc(N2CCCCCC2)s1	2	-5	14	0	3	-1	x	x
COc1ccc(-c2ccnc3nc(Sc4ncc(C(F)(F)F)cc4Cl)nn23)cc1	1	-22	-18	61*	7	-1	1	21
Cn1cc(Br)c(C(=O)NC2C3CC4CC(C3)CC2C4)n1 (configuration not stated)	-2	-22	2	-10	5	-5	x	x
CC(C)(C)C(=O)N1CCc2cc(-c3csc(N)n3)ccc21	1	0	-1	-12	2	0	x	x
Cc1ccc(-n2nc(C)c3c(-c4cccs4)c(C#N)c(N)nc32)cc1	12	-29	5	-1	2	-1	x	x
CCCn1nnnc1NC(=O)COc1ccc(Cl)c(C)c1	8	-31	-10	-2	5	-1	x	x
SMILES	NPY Y1 blocker	NPY-Y1 PAM-ag	NPY-Y2 PAM-ag	S1P4 antag	NPY-Y2 antag	S1P4 ag	S1P4 antag conf	S1P1 antagonist
CCC(=O)Nc1ccc(C(=O)Cn2ncc(Cl)c(Cl)c2=O)cc1	x	14	9	75*	x	-2	106*	48*
O=C(C=C=Nc1ccccc1)C(=O)N=C=Cc1ccccc1	x	48	25	42*	x	0	106*	24
CC(C)(C)NC(=O)C(c1ccccc1)N(C(=O)c1ccco1)C1CC1 (configuration not stated)	0	-8	-2	-2	3	0	x	x
Cc1ccc2c(C)c(C(=O)Nc3c(C)n(C)n(-c4ccccc4)c3=O)oc2c1C	-2	6	3	29*	1	-1	61*	30
O=S(=O)(c1ccc(Cl)c(Cl)c1)c1snnc1-c1ccccc1	4	-30	-6	56*	2	0	114*	75*
CC(=O)Nc1ccc(S(=O)(=O)Oc2ccc(C(=S)N3CCC(O)CC3)cc2)cc1	-8	-9	8	-15	0	2	x	x
O=C(Nc1ccc(Cl)cc1)/C(=C/c1cccc(O)c1)c1nc2ccccc2s1	8	-88	-48	38*	13	0	99*	62*
CN(C)/N=C/C=C1\CC/C(=C\c2ccc(Br)cc2)C1=O	-1	-1	-17	30*	2	-1	11	13
CCOC(=O)c1ccc(NC(=O)Cn2ncc(Cl)c(Cl)c2=O)cc1	-9	59*	18	37*	1	-2	123*	78*
O=C(/C=C/c1cn(CC(O)CN2CCCCC2)c2ccccc12)c1cccs1 (configuration not stated)	4	-8	-11	31*	3	1	53*	46*
CC(C)(C)C(=O)OCc1cn(-c2ccc(Cl)cc2)nn1	3	-4	-9	10	5	-2	x	x
CCOCCCNC(=O)CN1C(=O)/C(=C/c2ccccc2C)Sc2ccccc21	2	-9	-11	-15	x	2	x	x
Cc1cc(C)nc(S/C=C/C(=O)c2ccccc2F)n1	x	-40	-54	43*	x	-1	78*	-1
